Experimental findings from ChEMBL document CHEMBL5034022, “Pharmacophore-Based Design of Phenyl-[hydroxycyclohexyl] Cycloalkyl-Carboxamide Mitofusin Activators with Improved Neuronal Activity” (J Med Chem, 2021) are described below.

Data set [1] can be described thus: MRT (0 to infinity) in overnight fasted CD-1 mouse total plasma at 50 mg/kg, po by HPLC analysis. The class given is ADME, organism-based. An outline of the steps: (§1)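 Overnight-fasted 7-9 week male CD-1 mice, food returned 4 h post-dose, given 50 mg/kg by oral gavage (5 mg/mL in 30% SBE-β-CD); plasma and brain (homogenized in MeOH/15 mM PBS) quenched with ACN internal-standard mix, HPLC; free levels calculated from mouse plasma and brain protein binding; mean ± SEM, 3 mice per time point.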

The nature of data set [2]: MRT (0 to infinity) in overnight fasted CD-1 mouse total brain at 50 mg/kg, po by HPLC analysis. Format: ADME, organism-based. The procedure, abridged:
as §1

Data set [3] can be described thus: Volume of distribution at steady state in CD-1 mouse at 10 mg/kg, iv administered as single dose by HPLC analysis. The class given is ADME, organism-based. Particulars: in vivo, read-out: Vdss. An outline of the steps:
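Single 10 mg/kg IV dose of enantiomeric mixture in 10%DMSO/90%(30%HP-b-CD) to 7-9 week male CD-1 mice; plasma collected over time, proteins precipitated with ACN containing warfarin internal standard, analysed by HPLC; non-compartmental analysis; mean ± SEM, 3 mice per condition.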

A short description of data set [4]: Activation of Mitofusin in MFN2 deficient mouse MEF cells assessed as mitochondria elongation.
Data set [5] in a line: Plasma protein binding in human assessed as bound fraction at 2 uM incubated for 120 mins by equilibrium dialysis method. Format: ADME, cell-free. Particulars: read-out: PPB (converted). (In equilibrium dialysis only unbound substance equilibrates across the membrane.)
Data set [6] in a line: Plasma protein binding in mouse assessed as bound fraction at 2 uM measured after 120 mins by equilibrium dialysis method. Particulars: read-out: PPB (converted). Format: ADME, cell-free.
A short description of data set [7]: Tmax in non-fasted CD-1 mouse brain at 50 mg/kg, po by HPLC analysis. The class given is ADME, organism-based. An outline of the steps:
(§2)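 Oral gavage 50 mg/kg (5 mg/mL in 10%DMSO/90%(30%HP-b-CD)) to non-fasted 7-9 week male CD-1 mice; brain, spinal cord and sciatic nerve homogenized in water, diluted in control mouse plasma, ACN precipitation with warfarin internal standard, HPLC; non-compartmental time-concentration analysis; 3 mice per condition.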

Data set [8] can be described thus: Tmax in non-fasted CD-1 mouse spinal cord at 50 mg/kg, po by HPLC analysis. The class given is ADME, organism-based. An outline of the steps:
as §2

Data set [9] can be described thus: Tmax in non-fasted CD-1 mouse right sciatic nerve at 50 mg/kg, po by HPLC analysis. Format: ADME, organism-based. An outline of the steps: as §2
The nature of data set [10]: Tmax in non-fasted CD-1 mouse left sciatic nerve at 50 mg/kg, po by HPLC analysis. The class given is ADME, organism-based. The procedure, abridged:
as §2

The term MRT inf denotes the average time that molecules of a dose stay in the body. Regarding `O=C(CCCCCc1ccccc1)N[C@H]1CC[C@H](O)CC1`, the MRT inf in data set [1] is 60.6 min; in [2], 57.5 min.
As for `O=C(N[C@H]1CC[C@H](O)CC1)C1CC1CCCc1ccccc1` (some centres not stated), the Vd in data set [3] was 0.6 L/kg.
What is called EC50 is the concentration giving half of the maximal effect. Consider `O=C(N[C@H]1CC[C@H](O)CC1)C1CCC(CCCc2ccccc2)C1` (some centres not stated), for which the concentration for a half-maximal effect (EC50) in data set [4] amounted to 15.3 nM. In addition, the fraction unbound at 2 h, 2 µM is 0.0075 in data set [5] and 0.012 in data set [6].
In general, Tmax refers to the time from dosing to the highest level. Take `O=C(N[C@H]1CC[C@H](O)CC1)[C@@H]1C[C@H]1CCCc1ccccc1`: the Tmax in data set [7], in data set [8], in [9] and in [10] was 30 min in each case. Further, the MRT inf turned out to be 115 min in data set [1] and 119 min in [2].
